Results on 8 molecules are retold here after ChEMBL document CHEMBL1129989, “Minor structural differences in Boc-CCK-4 derivatives dictate affinity and selectivity for CCK-A and CCK-B receptors” (J Med Chem, 1997).

The species entered for assay [1] is Cavia porcellus. Briefly: Relative affinity for type B (cortex) over type A (pancreatic) cholecystokinin receptors. The method, boiled down: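 Selectivity ratio is IC50 in cortex divided by IC50 in pancreas. Both IC50s come from displacement of specific [125I]Bolton–Hunter CCK-8 binding, each determination run in duplicate.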
Assay [2] has as its target Cholecystokinin type B receptor (Cavia porcellus). Briefly: Displacement of [125I]- BH-CCK-8 from Cholecystokinin type B receptor of guinea pig cortex.
The target in assay [3] is T1, Cholecystokinin receptor type A (Cavia porcellus, UniProt Q63931).
T1 sequence (Q63931 whole entry): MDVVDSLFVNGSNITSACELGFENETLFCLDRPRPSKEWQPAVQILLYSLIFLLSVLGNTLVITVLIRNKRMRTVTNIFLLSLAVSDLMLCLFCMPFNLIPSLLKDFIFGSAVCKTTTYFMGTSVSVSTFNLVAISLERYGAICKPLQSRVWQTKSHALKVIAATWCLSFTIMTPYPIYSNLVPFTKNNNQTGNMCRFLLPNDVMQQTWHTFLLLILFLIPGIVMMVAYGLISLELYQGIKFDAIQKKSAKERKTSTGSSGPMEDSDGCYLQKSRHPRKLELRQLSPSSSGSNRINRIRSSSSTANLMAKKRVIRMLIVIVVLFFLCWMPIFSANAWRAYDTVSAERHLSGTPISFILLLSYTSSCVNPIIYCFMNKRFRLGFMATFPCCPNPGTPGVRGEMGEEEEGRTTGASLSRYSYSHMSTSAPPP
Briefly: Displacement of [125I]- BH-CCK-8 from Cholecystokinin type A receptor of guinea pig pancreas. The method, boiled down: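 Competition binding in pancreas and cortex tissue membranes with [125I]Bolton–Hunter CCK-8 as radioligand. […] Values are means ± SE over several determinations, each run in duplicate with <5% sample variability.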

The species entered for assay [4] is Cavia porcellus. Nature of the assay: Concentration that stimulated amylase release in guinea pig pancreatic acini relative to CCK-8. The assay is classed as functional.
The test system of assay [5] is NCI-H345. Nature of the assay: Concentration that produced 50% of the maximal response in intracellular calcium mobilization in the NCI-H345 cells. The assay is classed as functional, cell-based. The settings on record: Homo sapiens. An outline of the steps: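 NCI-H345 cells carry the CCK-B/gastrin receptor. Intracellular calcium mobilization was read by indo-1 fluorescence. […] Values are means ± SE of several determinations.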

Assay [6] is filed under the species Cavia porcellus. Nature of the assay: The maximal response elicited by the compound (concentration of 100 uM) relative to the maximal response elicited by CCK-8 (1 uM) in the PI hydrolysis assay. The assay is classed as functional.
The test system of assay [7] is NCI-H345. Nature of the assay: The maximal response elicited by the compound (concentration of 10 uM) relative to the maximal response elicited by CCK-8. The assay is classed as functional, Homo sapiens.
Assay [8] concerns NCI-H345. Nature of the assay: The maximal response elicited by the compound (concentration of 1 uM) relative to the maximal response elicited by CCK-8. In kind it is functional, Homo sapiens.

Structures are written as SMILES. *1 amine or outer side, *2 acyl side, *3 side chain or, on linkers, in order; H or OH if unused. Where a SMILES comes first, the peptide text is derived from it. Side-chain parts run from the residue outwards. The star is where a group is joined. NH(4-MeO-phenyl) = COc1ccc(N*)cc1; pNA = O=[N+]([O-])c1ccc(N*)cc1; X2 = O=[N+]([O-])c1cccc(N*)c1; NH(3-MeOPh) = COc1cccc(N*)c1; 3Abz = Nc1cccc(C(=O)O)c1; 4Abz = Nc1ccc(C(=O)O)cc1; X1 = CC(=O)c1ccc(N*)cc1; 2Abz = Nc1ccccc1C(=O)O; Boc = CC(C)(C)OC(=O)*; CO = O=C([*:1])[*:2]

In the assay filed under Cavia porcellus [1], `COC(=O)c1ccccc1NC(=O)NCCCC[C@H](NC(=O)[C@H](Cc1c[nH]c2ccccc12)NC(=O)OC(C)(C)C)C(=O)N[C@@H](CC(=O)O)C(=O)N[C@@H](Cc1ccccc1)C(N)=O` (Boc-WK([CO-2Abz-OMe])DF-NH2) displayed a C/P of 91. This molecule yielded a half-maximal inhibitory concentration (IC50) in assay [2] of 3100 nM.

In the case of `COC(=O)c1cccc(NC(=O)NCCCC[C@H](NC(=O)[C@H](Cc2c[nH]c3ccccc23)NC(=O)OC(C)(C)C)C(=O)N[C@@H](CC(=O)O)C(=O)N[C@@H](Cc2ccccc2)C(N)=O)c1` (Boc-WK([CO-3Abz-OMe])DF-NH2), the IC50 in assay [3] came out at 15 nM. The C/P in the assay filed under Cavia porcellus [1] came to 67.

Consider `COC(=O)c1ccc(NC(=O)NCCCC[C@H](NC(=O)[C@H](Cc2c[nH]c3ccccc23)NC(=O)OC(C)(C)C)C(=O)N[C@@H](CC(=O)O)C(=O)N[C@@H](Cc2ccccc2)C(N)=O)cc1` (Boc-WK([CO-4Abz-OMe])DF-NH2), for which the IC50 in assay [3] is 71 nM.

`COc1cccc(NC(=O)NCCCC[C@H](NC(=O)[C@H](Cc2c[nH]c3ccccc23)NC(=O)OC(C)(C)C)C(=O)N[C@@H](CC(=O)O)C(=O)N[C@@H](Cc2ccccc2)C(N)=O)c1` (Boc-WK([CO-NH(3-MeOPh)])DF-NH2): the half-inhibitory concentration (IC50) in assay [3] is 9.4 nM. The C/P in the assay filed under Cavia porcellus [1] is 150.

With `COc1ccc(NC(=O)NCCCC[C@H](NC(=O)[C@H](Cc2c[nH]c3ccccc23)NC(=O)OC(C)(C)C)C(=O)N[C@@H](CC(=O)O)C(=O)N[C@@H](Cc2ccccc2)C(N)=O)cc1` (Boc-WK([CO-NH(4-MeO-phenyl)])DF-NH2), in assay [3], the IC50 is 14 nM. Also, in the assay filed under Cavia porcellus [1], the C/P was found to be 50.

Turning to `CC(=O)c1ccc(NC(=O)NCCCC[C@H](NC(=O)[C@H](Cc2c[nH]c3ccccc23)NC(=O)OC(C)(C)C)C(=O)N[C@@H](CC(=O)O)C(=O)N[C@@H](Cc2ccccc2)C(N)=O)cc1` (Boc-WK([CO-X1])DF-NH2), the EC50 in the assay filed under Cavia porcellus [4] is 85 nM; in the assay on NCI-H345 [5] it was 120 nM. This molecule yielded an IC50 in assay [3] of 46 nM. In addition, the figures for the Max response in the assay filed under Cavia porcellus [6] and with NCI-H345 [7] were 80% and 91%, respectively. The molecule also returned a C/P in the assay filed under Cavia porcellus [1] of 0.26.

In assay [3], `CC(C)(C)OC(=O)N[C@@H](Cc1c[nH]c2ccccc12)C(=O)N[C@@H](CCCCNC(=O)Nc1cccc([N+](=O)[O-])c1)C(=O)N[C@@H](CC(=O)O)C(=O)N[C@@H](Cc1ccccc1)C(N)=O` (Boc-WK([CO-X2])DF-NH2) gave an IC50 of 5.8 nM. The same molecule displayed a C/P in the assay filed under Cavia porcellus [1] of 210.

`CC(C)(C)OC(=O)N[C@@H](Cc1c[nH]c2ccccc12)C(=O)N[C@@H](CCCCNC(=O)Nc1ccc([N+](=O)[O-])cc1)C(=O)N[C@@H](CC(=O)O)C(=O)N[C@@H](Cc1ccccc1)C(N)=O` (Boc-WK([CO-pNA])DF-NH2): the EC50 in the assay listed under Cavia porcellus [4] was determined as 39 nM; with NCI-H345 [5] it was 47 nM. The same molecule gave an IC50 in assay [3] of 41 nM. Moreover, the Max response is 94% in the assay with NCI-H345 [8] and 74% in the assay listed under Cavia porcellus [6]. In the assay filed under Cavia porcellus [1], this molecule had a C/P of 0.75.
